TRPC6 inhibitor: mouse TRPC6 channel inhibitors, primary screen, cell-based, HEK293, membrane potential dye; ACh-evoked depolarization; stronger effect = lower value; B-score at 10 µM; 310,000 tested, 1.1% active;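 active = B-score under library mean minus 3 SD, initial fluorescence not abnormally high, positive integrated signal ratio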;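 note: B-score derived from integrated fluorescence ratio over the kinetic read; more negative B-score means stronger inhibition of depolarization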
Target sequence (Q61143 whole entry, looked up): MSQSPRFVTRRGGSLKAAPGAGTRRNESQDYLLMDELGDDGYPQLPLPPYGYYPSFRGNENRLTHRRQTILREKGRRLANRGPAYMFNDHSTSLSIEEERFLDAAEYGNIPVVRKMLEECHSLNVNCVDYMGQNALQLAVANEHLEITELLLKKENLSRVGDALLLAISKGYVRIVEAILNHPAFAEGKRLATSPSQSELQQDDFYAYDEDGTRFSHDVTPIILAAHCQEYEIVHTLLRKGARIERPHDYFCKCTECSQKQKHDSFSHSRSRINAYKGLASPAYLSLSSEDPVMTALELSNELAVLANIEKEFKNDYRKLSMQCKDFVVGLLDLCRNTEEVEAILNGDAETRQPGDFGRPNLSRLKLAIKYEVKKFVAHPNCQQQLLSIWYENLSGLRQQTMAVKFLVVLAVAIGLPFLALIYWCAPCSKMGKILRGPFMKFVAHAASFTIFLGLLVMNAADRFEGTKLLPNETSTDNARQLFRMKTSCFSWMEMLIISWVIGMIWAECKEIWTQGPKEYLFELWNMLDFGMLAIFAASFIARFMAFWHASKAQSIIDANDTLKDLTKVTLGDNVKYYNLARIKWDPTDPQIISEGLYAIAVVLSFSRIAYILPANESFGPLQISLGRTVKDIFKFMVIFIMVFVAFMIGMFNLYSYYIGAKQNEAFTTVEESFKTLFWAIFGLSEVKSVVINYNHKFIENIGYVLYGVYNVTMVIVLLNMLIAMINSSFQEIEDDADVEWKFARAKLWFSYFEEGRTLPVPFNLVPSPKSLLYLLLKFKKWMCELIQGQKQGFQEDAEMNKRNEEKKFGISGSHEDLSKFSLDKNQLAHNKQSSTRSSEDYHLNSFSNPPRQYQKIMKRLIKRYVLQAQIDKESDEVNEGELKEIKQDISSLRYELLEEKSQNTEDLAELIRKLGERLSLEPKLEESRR
TRPC4 act: activators of mouse TRPC4 channel, primary screen, Fluo4 calcium, HEK293 TRPC4beta/mu-opioid cells; Short transient receptor potential channel 4 (Mus musculus), Q9QUQ5; Fluo4 calcium fluorescence; stronger effect = higher value; B-score at 10 µM; 310,000 tested, 0.49% active; AID 2237, 2010;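 active = B-score above 5 SD of library B-scores, and initial fluorescence ratio not above library mean plus 5 SD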;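 note: positive B-score marks a calcium rise read as TRPC4 activation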
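Material: HEK293 stable line with TRPC4beta plus mu-opioid receptor; technique: Fluo4 calcium-sensitive dye fluorescence, kinetic, 1 Hz baseline; timing: Fluo4 dye loading 45 min at room temperature, 110 s recording; controls: assay buffer as low control, maximal DAMGO as high control; read-out: integrated baseline-normalised fluorescence ratio, converted to per-well B score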
TRPC6 activator: mouse TRPC6 channel activators, primary screen, cell-based, HEK293, membrane potential dye. AID 2550, 2010. 310,000 tested, 0.13% active. Short transient receptor potential channel 6 (Mus musculus), Q61143. B-score at 10 µM. HEK293-TRPC6 membrane potential dye fluorescence; stronger effect = higher value;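 active = B-score of the integrated fluorescence ratio above library mean plus 3 SD, and starting fluorescence ratio within library mean plus 5 SD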;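 note: higher score means more depolarization so channel activation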
TRPC4 potent: positive allosteric modulators of TRPC4, primary screen, cell-based, mouse TRPC4beta, HEK293 mu-opioid, Fluo-4 calcium; Short transient receptor potential channel 4 (Mus musculus), Q9QUQ5; DAMGO EC20, Fluo-4 Ca2+ flux; stronger effect = higher value; B-score at 10 µM; 310,000 tested, 0.42% active; AID 2227, 2009;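 active = B-score of calcium response area above 5 SD of library B-scores, with initial fluorescence ratio within 5 SD of library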;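 note: B-score of integrated fluorescence ratio over time as area under calcium response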
Platelet DG rel: inhibitors of platelet dense granule secretion, primary screen, cell-based, MLPCN, human platelets; human platelet-rich plasma, SFLLRN dense granule ATP release, luminescence; inhibition, %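 (compounds screened at 7.5 µM in platelet-rich plasma)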; 300,000 tested, 0.22% active;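 active = mean replicate score, as percent of positive control, at or above 50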
TRPC4 inh: inhibitors of mouse TRPC4 channel, primary screen, Fluo4 calcium, HEK293 TRPC4beta/mu-opioid cells | AID 2247, 2010 | B-score at 10 µM | DAMGO-evoked Fluo4 calcium flux; stronger effect = lower value | 300,000 tested, 0.39% active;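 active = B-score over 3 SD under the library average, no early fluorescence shift, positive overall ratio signal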
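Assay system: TRPC4beta/mu-opioid receptor HEK293 cell line; compound dosing: single concentration per test compound; detection: Fluo4 Ca2+ flux fluorescence; evaluation: per-well B score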
TRPC4 spec 2: second selectivity test of TRPC6 inhibitors: effect on mouse TRPC4. shares compounds with TRPC6 inhibitor. HEK293 TRPC4/MOR, membrane potential dye fluorescence; channel activated by saturating DAMGO dose. 920 tested, 42% active. inhibition, % at 10 µM;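 active = compounds whose fluorescence signal differed from control wells by over 3 SD, either direction, in both duplicate plates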
TRPC4 spec: mouse TRPC4 modulation by TRPC6 hits, confirmation, selectivity assay for TRPC6 inhibitor project, cell-based, HEK293 TRPC4/mu-opioid, membrane potential dye. shares compounds with TRPC6 inhibitor. 920 tested, 61% active. activity change, negative = inhibition, % at 10 µM. membrane potential fluorescence;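 active = rise or fall in signal beyond 3 SD of buffer-only wells in both replicate plates, either sign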;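 note: integrated kinetic ratio of fluorescence range over baseline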
HEK293 MPD ctr 2-1: nonspecific membrane potential effects, parental HEK293, confirmation, counter-screen for TRPC6 inhibitor project, cell-based, second counter screen | shares compounds with TRPC6 inhibitor | parental HEK293 membrane potential dye fluorescence; maximal acetylcholine challenge after compound addition | signal change vs control, % at 10 µM | 920 tested, 31% active | AID 2779, 2010;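 active = membrane potential signal moving either way by over 3 SD of the maximum-effect control, in both duplicate plates, meaning non-specific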
HEK293 MPD ctr-1: membrane potential modulation in parental HEK293, confirmation, counter-screen for TRPC6 inhibitor project, cell-based; shares compounds with TRPC6 inhibitor; parental HEK293 membrane potential dye fluorescence; membrane potential signal change, % at 10 µM; 920 tested, 60% active;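 active = membrane potential signal shifting up or down by more than 3 SD of buffer-only wells, on both duplicate plates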
HEK293 MPD ctr-2: parental HEK293 membrane potential modulation, confirmation, counter-screen for TRPC6 modulator project, cell-based | shares compounds with TRPC6 inhibitor | membrane potential dye fluorescence | membrane potential signal change, % at 10 µM | 2,400 tested, 51% active;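 active = membrane potential signal moves up or down beyond 5 SD from buffer-only wells, on both duplicate plates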
HEK293 MPD ctr 2-2: second check of TRPC6 modulator effects in parental HEK293 cells. shares compounds with TRPC6 inhibitor. membrane potential dye fluorescence; after compound, maximal acetylcholine stimulation. inhibition, % at 10 µM. 2,400 tested, 14% active. AID 488926;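 active = membrane potential signal drops by more than 5 SD from the mean control signal, in both duplicate plates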;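 note: plate controls were acetylcholine ECmax control wells for no effect and buffer only wells for full effect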
TRPC4/MOR mod: TRPC4 modulation by TRPC6 hit compounds, confirmation, selectivity assay for TRPC6 modulator project, cell-based, HEK293 TRPC4/mu-opioid, membrane potential dye, mouse. shares compounds with TRPC6 inhibitor. membrane potential fluorescence. percent change from control (negative = decrease, positive = increase), % at 10 µM. 2,400 tested, 69% active. AID 488927, 2010;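 active = membrane potential signal moved up or down beyond 5 SD of buffer control wells, in both duplicate plates, actives on both sides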;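 note: plate controls were assay buffer wells for no effect and DAMGO maximal-effect wells for full effect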
TRPC4 ctr inh 2: second selectivity test of TRPC6 modulators against mouse TRPC4. shares compounds with TRPC6 inhibitor. HEK293 TRPC4/mu-opioid, membrane potential dye fluorescence; stimulated with maximal-effect DAMGO. inhibition, % at 10 µM. 2,400 tested, 55% active. AID 488928;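 active = drop in membrane potential signal beyond 5 SD of the control wells in both duplicate plates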;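 note: TRPC4 counter screen for TRPC6 hits run under conditions tuned for TRPC6 not TRPC4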
TRPC6 block conf: mouse TRPC6 channel inhibitors, confirmation, HEK293 cells, membrane potential dye, duplicate; shares compounds with TRPC6 inhibitor; ACh-evoked depolarization; inhibition, % at 10 µM; 3,300 tested, 43% active; AID 488960, 2010;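 active = fluorescence ratio falls more than 5 SD below the full-stimulation control mean, in both duplicate runs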;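 note: integrated fluorescence ratio of peak minus minimum over baseline after agonist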
TRPC6 act conf: mouse TRPC6 channel activators, confirmation, HEK293 cells, membrane potential dye, duplicate. shares compounds with TRPC6 inhibitor. HEK293-TRPC6 membrane potential dye fluorescence, FDSS. activation, % at 10 µM. 2,800 tested, 11% active. AID 488961, 2010;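 active = ratio signal rise beyond 5 SD above unstimulated control wells' mean, seen in both duplicate runs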;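 note: plate controls were buffer EC0 wells for no effect and acetylcholine ECmax response for full effect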
An asterisk follows results filed as active; i = inactive; x = not tested or not shown. The list is not random: actives were taken first. Their share in the collection is about 2.5%.

SMILES	TRPC6 inhibitor	TRPC4 act	TRPC6 activator	TRPC4 potent	Platelet DG rel	TRPC4 inh	HEK293 MPD ctr-2	HEK293 MPD ctr 2-2	TRPC4/MOR mod	TRPC4 ctr inh 2	TRPC6 block conf	TRPC6 act conf	others
COc1ccc(C2C3=C(CC(C)(C)CC3=O)Oc3ncn(CC(C)C)c(=N)c32)cc1 (stereo unspecified)	i	i	i	i	11.3	i	x	x	x	x	x	x
CCOC(=O)c1cnc2c(cnn2C)c1NCCCn1ccnc1	-7.45*	i	i	i	5.1	i	-351.5%*	115.0%*	-51.5%*	68.0%*	73.0%*	i
O=c1[nH]cnc2sc3c(c12)CCN(Cc1ccccc1)C3	i	i	i	i	21.4	i	x	x	x	x	x	x
CCOC(=O)C1CCCN(C(=O)c2cc3c(C)nc4ccccc4c3o2)C1 (stereo unspecified)	-6.86*	i	i	i	-3.5	i	x	x	x	x	61.1%*	i	TRPC4 spec 2=i;TRPC4 spec=4.0%*;HEK293 MPD ctr 2-1=i;HEK293 MPD ctr-1=3.1%*
COc1ccc(-c2coc3cc(OC)cc(O)c3c2=O)cc1	-8.63*	i	i	i	5.0	i	i	i	i	i	i	i
CCn1c(/C=C/N(C)c2ccccc2)[n+](CC)c2ccc(Cl)cc21	-8.64*	i	i	i	-3.4	i	x	x	x	x	64.8%*	i	TRPC4 spec 2=i;TRPC4 spec=-28.6%*;HEK293 MPD ctr 2-1=24.5%*;HEK293 MPD ctr-1=-411.0%*
Cc1ccc(Nc2nc(N)c3ccccc3n2)cc1Cl	-6.5*	i	i	i	52.1*	i	-127.5%*	83.0%*	-35.0%*	79.0%*	75.0%*	i
Cc1ccc2nc(C)c3c(c2c1)N(c1ccc(F)cc1)CC3	-9.56*	i	i	i	14.2	-6*	x	x	x	x	105.3%*	i	TRPC4 spec 2=34.5%*;TRPC4 spec=i;HEK293 MPD ctr 2-1=27.0%*;HEK293 MPD ctr-1=-193.5%*
Cn1c(=O)c2c(nc(N3CCCCCC3)n2CC(O)COc2ccccc2)n(C)c1=O (stereo unspecified)	i	i	i	i	7.9	i	x	x	x	x	x	x
CCOC(=O)/C(=N\Nc1ccccc1[N+](=O)[O-])c1csc(N)n1	-5.18*	i	i	i	6.7	i	i	i	-18.5%*	i	i	i
O=C(NCc1cccs1)C1CCC(=O)N(Cc2cccc(C(F)(F)F)c2)C1 (stereo unspecified)	i	i	i	i	-8.2	i	x	x	x	x	x	x
Cc1c(CCOC(=O)c2ccc([N+](=O)[O-])cc2)sc[n+]1CC(=O)c1ccccc1	-7.41*	i	i	i	2.6	-6*	-262.0%*	i	-40.5%*	35.5%*	39.5%*	i
COc1ccccc1OCC(=O)NCCS(=O)(=O)N1CCN(c2ccc(F)cc2)CC1	-5.42*	i	i	i	-6.7	i	i	i	i	i	i	i
COc1ccccc1OCC(=O)NNC(=O)Nc1ccccc1	i	i	i	i	-1.1	i	x	x	x	x	x	x
CCN(CC)CCCNc1nc2cc(OC)c(OC)cc2c2nc(-c3ccccc3)nn12	i	i	i	i	1.0	i	x	x	x	x	x	x
N=c1c(C(=O)NCc2ccc(F)cc2)cc2c(=O)n3ccccc3nc2n1Cc1cccnc1	-5.76*	i	i	i	5.2	i	i	i	-33.5%*	i	51.5%*	i
COc1cccc2oc(-c3ccco3)cc(=O)c12	i	i	i	i	6.3	i	x	x	x	x	x	x
O=C(O)CC1NC(=O)N(C2CCCCC2)C1=O (stereo unspecified)	i	i	i	i	-6.1	i	x	x	x	x	x	x
COc1cccc2cc(C(=O)NCCc3c[nH]c4ccccc34)c(=O)oc12	i	i	i	i	0.6	i	x	x	x	x	x	x
COc1ccc(Nc2ccc(S(=O)(=O)N3CCCCC3)cc2[N+](=O)[O-])cc1	-5.27*	i	i	26*	-8.3	i	i	i	i	i	i	i
CCOc1ccc(NC(=O)CCN2C(=O)c3ccccc3C2=O)cc1	i	i	i	i	-4.8	i	x	x	x	x	x	x

From PubChem
